Data set [1] deals with T1, Signal transducer and activator of transcription 5B (Homo sapiens, UniProt P51692).
T1 sequence (P51692 whole entry): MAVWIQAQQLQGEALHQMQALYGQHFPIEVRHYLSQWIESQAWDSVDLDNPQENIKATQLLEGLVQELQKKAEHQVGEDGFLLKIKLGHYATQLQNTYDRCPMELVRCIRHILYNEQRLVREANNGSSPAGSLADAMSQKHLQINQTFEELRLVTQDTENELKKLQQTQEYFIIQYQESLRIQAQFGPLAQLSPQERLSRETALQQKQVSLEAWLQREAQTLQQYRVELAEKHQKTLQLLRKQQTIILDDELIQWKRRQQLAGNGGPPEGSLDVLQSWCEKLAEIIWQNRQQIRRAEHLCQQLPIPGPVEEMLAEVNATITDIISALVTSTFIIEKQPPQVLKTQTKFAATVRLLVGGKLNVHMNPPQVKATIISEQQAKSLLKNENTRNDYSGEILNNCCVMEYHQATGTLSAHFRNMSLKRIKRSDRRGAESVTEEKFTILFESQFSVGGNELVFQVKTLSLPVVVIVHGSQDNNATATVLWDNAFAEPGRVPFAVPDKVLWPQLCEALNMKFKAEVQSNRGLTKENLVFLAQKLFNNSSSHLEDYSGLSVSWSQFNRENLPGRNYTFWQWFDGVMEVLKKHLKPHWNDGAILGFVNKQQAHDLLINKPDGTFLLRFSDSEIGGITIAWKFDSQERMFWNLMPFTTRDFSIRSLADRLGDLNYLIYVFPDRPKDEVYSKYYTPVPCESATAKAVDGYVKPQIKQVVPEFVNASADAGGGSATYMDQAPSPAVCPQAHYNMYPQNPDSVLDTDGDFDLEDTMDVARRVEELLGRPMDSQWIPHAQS
Description: Inhibition of STAT5B SH2 domain (unknown origin)-5-FAM-GpYLVLDKW interaction compound treated for 15 mins by fluorescent polarization assay. In outline:
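Fluorescence polarization used STAT5B SH2 domain bound to the fluorescein-labelled phosphopeptide 5-FAM-GpYLVDKW, with inhibitor tested up to 100 μM. Polarization was read every 15 min over 1 h to confirm the probe stayed bound and to pick the time of maximal change. Ki values were derived from the data.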

In data set [2] the test system is K562. Description: Cytotoxicity against human K562 cells assessed as reduction in cell viability after 72 hrs by CellTiter-Blue assay. The class given is functional, cell-based. The note with it: K562, 72 h. An outline of the steps:
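K562 (Bcr-Abl) and MV-4;11 (FLT3-ITD) leukemia cells were exposed to inhibitor over 0.78–50 μM for 72 h. Viability was read by CellTiter-Blue and IC50 taken from the dose series.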
In general terms: Alamar Blue is a resazurin reagent that responds to reducing activity.

Data set [3] addresses Signal transducer and activator of transcription 3 (Homo sapiens) (UniProt P40763). Conditions: MDA-MB-231, 15 uM.
For data set [4], the system named is K562. Put plainly: Inhibition of STAT5 phosphorylation at Y694 residue in human K562 cells assessed as decreases in MYC expression after 5 hrs by Western blotting. The data set is classed as cell-based. An outline of the steps:
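K562 cells were dosed for 5 h at the same concentrations used for pSTAT5 inhibition. MYC protein was followed by immunoblot.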
On the technique in general: A western blot detects proteins with antibodies after separation by electrophoresis.

The target in data set [5] is Receptor-type tyrosine-protein kinase FLT3 (Homo sapiens) (UniProt P36888). Description: Inhibition of FLT3 (unknown origin).
Sequence of Receptor-type tyrosine-protein kinase FLT3 (Homo sapiens) (P36888 whole entry): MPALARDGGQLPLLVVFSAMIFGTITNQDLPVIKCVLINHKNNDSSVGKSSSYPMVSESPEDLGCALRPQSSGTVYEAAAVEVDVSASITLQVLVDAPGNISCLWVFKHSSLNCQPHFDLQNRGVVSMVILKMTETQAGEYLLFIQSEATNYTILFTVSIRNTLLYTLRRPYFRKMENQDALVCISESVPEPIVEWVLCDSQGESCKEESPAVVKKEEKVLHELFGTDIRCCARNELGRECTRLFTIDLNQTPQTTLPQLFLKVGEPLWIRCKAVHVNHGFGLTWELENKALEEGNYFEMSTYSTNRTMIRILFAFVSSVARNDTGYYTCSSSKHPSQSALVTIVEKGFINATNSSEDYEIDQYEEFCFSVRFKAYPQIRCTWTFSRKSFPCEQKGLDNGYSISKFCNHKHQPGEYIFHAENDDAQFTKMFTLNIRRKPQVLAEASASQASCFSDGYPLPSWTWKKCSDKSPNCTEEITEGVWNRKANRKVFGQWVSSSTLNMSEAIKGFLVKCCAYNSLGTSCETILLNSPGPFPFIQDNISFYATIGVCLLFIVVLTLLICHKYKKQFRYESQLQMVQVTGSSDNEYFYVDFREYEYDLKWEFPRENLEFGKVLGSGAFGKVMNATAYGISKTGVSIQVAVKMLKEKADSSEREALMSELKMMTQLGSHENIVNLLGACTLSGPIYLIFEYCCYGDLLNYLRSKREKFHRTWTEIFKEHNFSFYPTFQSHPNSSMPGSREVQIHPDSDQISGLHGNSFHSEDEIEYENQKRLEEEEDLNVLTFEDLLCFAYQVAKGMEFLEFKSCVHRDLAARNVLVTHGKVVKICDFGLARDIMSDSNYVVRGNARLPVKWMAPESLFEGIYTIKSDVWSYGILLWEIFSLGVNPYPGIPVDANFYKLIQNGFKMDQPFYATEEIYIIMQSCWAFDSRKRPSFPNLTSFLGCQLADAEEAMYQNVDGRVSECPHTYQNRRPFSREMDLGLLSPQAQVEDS
For data set [6], the target named is Tyrosine-protein kinase ABL1 (Homo sapiens) (UniProt P00519). Description: Inhibition of ABL (unknown origin).
Sequence of Tyrosine-protein kinase ABL1 (Homo sapiens) (P00519 whole entry): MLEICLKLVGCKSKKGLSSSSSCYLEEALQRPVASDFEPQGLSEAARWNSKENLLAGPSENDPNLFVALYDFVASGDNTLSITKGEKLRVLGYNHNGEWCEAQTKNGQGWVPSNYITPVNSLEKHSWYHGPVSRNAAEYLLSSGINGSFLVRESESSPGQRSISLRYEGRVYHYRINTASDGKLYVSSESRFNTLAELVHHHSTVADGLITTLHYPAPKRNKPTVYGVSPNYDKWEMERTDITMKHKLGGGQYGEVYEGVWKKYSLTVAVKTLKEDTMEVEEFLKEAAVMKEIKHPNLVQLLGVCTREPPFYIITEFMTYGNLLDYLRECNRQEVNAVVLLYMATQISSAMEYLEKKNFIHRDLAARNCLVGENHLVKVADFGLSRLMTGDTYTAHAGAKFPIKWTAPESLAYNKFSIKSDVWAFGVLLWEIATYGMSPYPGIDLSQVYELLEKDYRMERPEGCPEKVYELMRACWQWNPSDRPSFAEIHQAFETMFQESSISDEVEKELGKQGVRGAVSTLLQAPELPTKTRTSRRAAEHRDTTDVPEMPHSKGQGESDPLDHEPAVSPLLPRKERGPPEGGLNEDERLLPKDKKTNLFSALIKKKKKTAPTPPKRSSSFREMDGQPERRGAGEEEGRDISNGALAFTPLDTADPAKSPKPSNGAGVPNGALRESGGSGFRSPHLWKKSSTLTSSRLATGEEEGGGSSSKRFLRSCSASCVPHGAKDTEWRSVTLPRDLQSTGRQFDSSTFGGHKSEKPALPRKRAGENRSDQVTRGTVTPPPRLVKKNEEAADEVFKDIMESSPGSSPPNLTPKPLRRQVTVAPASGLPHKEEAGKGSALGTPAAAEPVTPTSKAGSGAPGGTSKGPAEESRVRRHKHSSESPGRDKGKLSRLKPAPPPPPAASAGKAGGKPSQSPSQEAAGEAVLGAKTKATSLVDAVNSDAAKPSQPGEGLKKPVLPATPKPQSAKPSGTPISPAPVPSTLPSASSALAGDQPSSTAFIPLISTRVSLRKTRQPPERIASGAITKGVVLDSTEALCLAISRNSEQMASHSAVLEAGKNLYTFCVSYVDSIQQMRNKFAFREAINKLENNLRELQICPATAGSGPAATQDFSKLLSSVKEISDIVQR
Data set [7] concerns the target T1, Signal transducer and activator of transcription 5B. Put plainly: Binding affinity to full-length His-tagged STAT5B (unknown origin) by surface plasmon resonance assay. (Surface plasmon resonance follows binding to a sensor surface in real time, without labels.)
The test system of data set [8] is K562. Put plainly: Inhibition of STAT5 phosphorylation at Y694 residue in human K562 cells after 5 hrs by Western blotting. The class given is cell-based. An outline of the steps: (§1)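 K562 cells were treated for 5 h across a dose range, then harvested. Immunoblots probed phospho-STAT5 (Y694), total STAT5 and cleaved PARP-1.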
Data set [9] relates to K562. Description: Inhibition of STAT5 phosphorylation at Y694 residue in human K562 cells at 10 uM after 5 hrs by Western blotting. The data set is classed as cell-based. In outline:
as §1

The test system of data set [10] is MDA-MB-231. Description: Effect on total STAT3 level in human MDA-MB-231 cells at 15 uM after 5 hrs by Western blotting. The class given is functional, cell-based. In outline: (§2)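 MDA-MB-231 breast cancer cells carry high pSTAT3 and negligible pSTAT5. They were treated up to 20 μM and immunoblotted for pSTAT3, total STAT3 and total STAT5.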
The next data set concerns the target JAK2/JAK1 (Homo sapiens) (UniProt P23458+O60674). Put plainly: Inhibition of JAK1/2 (unknown origin). The class given is protein-complex assay.
The subject of a further data set is MV4-11. Description: Cytotoxicity against human MV4-11 cells assessed as reduction in cell viability after 72 hrs by CellTiter-Blue assay. Conditions: MV4-11, 72 h.
A short description of data set [11]: Cytotoxicity against human CD34-positive umbilical cord cells assessed as reduction in cell viability at 10 uM after 72 hrs by CellTiter-Blue assay. The class given is cell-based. In outline:
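Healthy human CD34+ umbilical cord cells received a single 10 μM dose, with MV4;11 cells run alongside. Cell viability was then measured.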

The subject of data set [12] is K562. Description: Effect on total STAT5 level in human K562 cells at 15 uM after 5 hrs by Western blotting. The data set is classed as functional, cell-based. In outline:
as §1

In data set [13] the test system is MDA-MB-231. Description: Effect on total STAT5 level in human MDA-MB-231 cells at 15 uM after 5 hrs by Western blotting. The class given is functional, cell-based. An outline of the steps:
as §2

The subject of data set [14] is K562. Put plainly: Inhibition of STAT5 phosphorylation at Y694 residue in human K562 cells assessed as decreases in MCL-1 expression at 15 uM after 24 hrs by Western blotting. The data set is classed as cell-based. In outline:
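K562 cells were exposed to 15 μM for 24 h. Lysates were immunoblotted for cleaved PARP-1, cleaved caspase-3 and MCL-1.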

The structures appear in SMILES notation. The source made the active and inactive calls. The calls are words filed in the database; no cut-off is given here.

Sequence of Signal transducer and activator of transcription 3 (Homo sapiens) (P40763 whole entry): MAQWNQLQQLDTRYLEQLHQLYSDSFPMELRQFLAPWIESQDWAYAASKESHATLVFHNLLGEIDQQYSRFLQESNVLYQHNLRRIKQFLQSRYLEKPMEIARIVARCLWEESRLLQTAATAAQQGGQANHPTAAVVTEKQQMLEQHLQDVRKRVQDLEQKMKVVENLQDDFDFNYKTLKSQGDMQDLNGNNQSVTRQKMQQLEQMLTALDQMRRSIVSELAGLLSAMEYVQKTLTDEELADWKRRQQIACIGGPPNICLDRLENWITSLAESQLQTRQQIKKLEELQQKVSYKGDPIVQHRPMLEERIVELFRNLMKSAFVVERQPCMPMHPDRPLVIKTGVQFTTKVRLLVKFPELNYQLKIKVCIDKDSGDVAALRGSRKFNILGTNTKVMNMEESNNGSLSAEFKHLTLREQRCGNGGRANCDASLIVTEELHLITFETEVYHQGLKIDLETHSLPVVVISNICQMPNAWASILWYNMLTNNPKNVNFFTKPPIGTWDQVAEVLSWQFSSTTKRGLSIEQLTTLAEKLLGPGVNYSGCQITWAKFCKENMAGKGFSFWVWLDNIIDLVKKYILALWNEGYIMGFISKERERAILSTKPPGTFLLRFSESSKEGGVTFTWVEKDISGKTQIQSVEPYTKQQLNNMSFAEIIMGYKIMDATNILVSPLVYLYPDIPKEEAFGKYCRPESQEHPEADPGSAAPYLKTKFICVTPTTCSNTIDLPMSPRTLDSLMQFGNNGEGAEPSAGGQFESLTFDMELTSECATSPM

For the compound `CN(CC(=O)N(Cc1ccc(F)cc1)c1ccc(C(=O)O)c(O)c1)S(=O)(=O)c1c(F)c(F)c(F)c(F)c1F`, the Ki (usually a measure of affinity in units of concentration, obtained from inhibition or displacement) in data set [1] was greater than 60 µM.
Still for that read-out and setting: under `Cc1cc(C)c(S(=O)(=O)N(C)CC(=O)N(CC2CC2)c2ccc(C(=O)O)c(O)c2)c(C)c1` stands greater than 60 µM.
The compound `Cc1cc(C)c(S(=O)(=O)N(C)CC(=O)N(Cc2ccc3ccccc3c2)c2ccc(C(=O)O)c(O)c2)c(C)c1` had a Ki in [1] of 6.62 µM. Moreover, in the data set on K562 [2], the IC50 (as a rule, the midpoint of a concentration-inhibition curve) was found to be 3 µM.
`CN(CC(=O)N(Cc1cc(C(C)(C)C)cc(C(C)(C)C)c1)c1ccc(C(=O)O)c(O)c1)S(=O)(=O)c1c(F)c(F)c(F)c(F)c1F` returned a Ki in [1] of 11.5 µM. The IC50 in the data set with K562 [2] amounted to 3 µM.
Regarding `Cc1cc(C)c(S(=O)(=O)N(C)CC(=O)N(Cc2c(F)c(F)c(F)c(F)c2F)c2ccc(C(=O)O)c(O)c2)c(C)c1`, the Ki in data set [1] is greater than 60 µM.
Same read-out and setting: under `Cc1cc(C)c(S(=O)(=O)N(C)CC(=O)N(Cc2ccccc2)c2ccc(C(=O)O)c(O)c2)c(C)c1` stands greater than 60 µM.
In turn, `CN(CC(=O)N(Cc1c(F)c(F)c(F)c(F)c1F)c1ccc(C(=O)O)c(O)c1)S(=O)(=O)c1c(F)c(F)c(F)c(F)c1F` displayed a Ki in data set [1] greater than 60 µM.
In turn, `CN(CC(=O)N(Cc1cccs1)c1ccc(C(=O)O)c(O)c1)S(=O)(=O)c1c(F)c(F)c(F)c(F)c1F` gave a Ki in data set [1] greater than 60 µM.
Still for that read-out and setting: as for `Cc1cc(C)c(S(=O)(=O)N(C)CC(=O)N(Cc2cccs2)c2ccc(C(=O)O)c(O)c2)c(C)c1`, the figure is greater than 60 µM; as for `Cc1cc(C)c(S(=O)(=O)N(C)CC(=O)N(Cc2nccn2C)c2ccc(C(=O)O)c(O)c2)c(C)c1`, greater than 60 µM; as for `CN(CC(=O)N(CC1CC1)c1ccc(C(=O)O)c(O)c1)S(=O)(=O)c1c(F)c(F)c(F)c(F)c1F`, greater than 60 µM.
Same read-out and setting: as for `Cc1cc(C)c(S(=O)(=O)N(C)CC(=O)N(CC2CCCO2)c2ccc(C(=O)O)c(O)c2)c(C)c1` (stereo unspecified), the figure is greater than 60 µM; as for `CN(CC(=O)N(Cc1ccc(C(C)(C)C)cc1)c1ccc(C(=O)O)c(O)c1)S(=O)(=O)c1c(F)c(F)c(F)c(F)c1F`, greater than 60 µM.
The same measure, in the same setting: as for `Cc1cc(C)c(S(=O)(=O)N(C)CC(=O)N(CC23CCC(CC2)C3)c2ccc(C(=O)O)c(O)c2)c(C)c1`, the figure is greater than 60 µM; as for `Cc1ccc(CN(C(=O)CN(C)S(=O)(=O)c2c(F)c(F)c(F)c(F)c2F)c2ccc(C(=O)O)c(O)c2)cc1`, greater than 60 µM.
For `Cc1cc(C)c(S(=O)(=O)N(CC(=O)N(Cc2cc(C(C)(C)C)cc(C(C)(C)C)c2)c2ccc(C(=O)O)c(O)c2)Cc2ccc(Cl)cc2)c(C)c1`, in the data set on K562 [2], the IC50 is 3 µM.
In turn, `CN(CC(=O)N(Cc1ccccc1)c1ccc(C(=O)O)c(O)c1)S(=O)(=O)c1c(F)c(F)c(F)c(F)c1F` registered a Ki in data set [1] greater than 60 µM.
`CN(CC(=O)N(Cc1ccc2ccccc2c1)c1ccc(C(=O)O)c(O)c1)S(=O)(=O)c1c(F)c(F)c(F)c(F)c1F` gave a Ki in [1] of 12.4 µM. In addition, in the data set with K562 [2], the IC50 was determined as 3 µM.
Take `CC(C)(C)c1cc(CN(C(=O)CN(Cc2ccc(Cl)cc2)S(=O)(=O)c2c(F)c(F)c(F)c(F)c2F)c2ccc(C(=O)O)c(O)c2)cc(C(C)(C)C)c1`: the inhibition entry (in data set [3]; in [5]; in [6]; at JAK2/JAK1 (Homo sapiens)) was “inactive” in each case. Besides, the inhibition entry in the data set on K562 [4] and in the data set on K562 [8] was “Dose-dependent effect” each time. In addition, in data set [7], the Kd (as a rule, the constant that tells how readily two partners part at equilibrium) is 0.042 µM. Also, the IC50 with K562 [2] came to 3 µM; with MV4-11 it was 3.5 µM. Also, the inhibition entry in the data set on K562 [9] and with K562 [14] was “Active” each time. The outcome with MDA-MB-231 [10], with K562 [12] and in the data set on MDA-MB-231 [13] was inactive. The Activity entry in data set [11] was “Non-toxic”.
The compound `Cc1cc(C)c(S(=O)(=O)N(C)CC(=O)N(Cc2ccc(C(C)(C)C)cc2)c2ccc(C(=O)O)c(O)c2)c(C)c1` gave a Ki in [1] greater than 60 µM.
In the case of `Cc1cc(C)c(S(=O)(=O)N(C)CC(=O)N(Cc2ccc(F)cc2)c2ccc(C(=O)O)c(O)c2)c(C)c1`, the Ki in data set [1] is greater than 60 µM.
`Cc1cc(C)c(S(=O)(=O)N(CC(=O)N(Cc2ccc3ccccc3c2)c2ccc(C(=O)O)c(O)c2)Cc2ccc(Cl)cc2)c(C)c1`: the IC50 in the data set with K562 [2] was 3 µM.
`CN(CC(=O)N(CC1CCCO1)c1ccc(C(=O)O)c(O)c1)S(=O)(=O)c1c(F)c(F)c(F)c(F)c1F` (stereo unspecified): in data set [1], the Ki was greater than 60 µM.
On to `CN(CC(=O)N(Cc1nccn1C)c1ccc(C(=O)O)c(O)c1)S(=O)(=O)c1c(F)c(F)c(F)c(F)c1F`, for which the Ki in data set [1] was greater than 60 µM.
Turning to `Cc1cc(C)c(S(=O)(=O)N(C)CC(=O)N(Cc2cc(C(C)(C)C)cc(C(C)(C)C)c2)c2ccc(C(=O)O)c(O)c2)c(C)c1`, the Ki in data set [1] was determined as 4.77 µM. For the same compound, in the data set on K562 [2], the IC50 worked out at 3 µM.
The compound `CN(CC(=O)N(CC12CCC(CC1)C2)c1ccc(C(=O)O)c(O)c1)S(=O)(=O)c1c(F)c(F)c(F)c(F)c1F` gave a Ki in [1] greater than 60 µM.
The same measure, in the same setting: as for `Cc1ccc(CN(C(=O)CN(C)S(=O)(=O)c2c(C)cc(C)cc2C)c2ccc(C(=O)O)c(O)c2)cc1`, the figure is greater than 60 µM.
As to `O=C(O)c1ccc(N(Cc2ccc3ccccc3c2)C(=O)CN(Cc2ccc(Cl)cc2)S(=O)(=O)c2c(F)c(F)c(F)c(F)c2F)cc1O`, in the data set on K562 [2], the IC50 came out at 3 µM.

The values are drawn from ChEMBL document CHEMBL3352760, “Nanomolar-Potency Small Molecule Inhibitor of STAT5 Protein” (ACS Med Chem Lett, 2014).
